Published values collected from several papers.
Effect on: cell growth or viability

O=c1cc(CCl)c2c(O)cc(O)cc2o1 — IC50 (HEK293; MTT; 36 h): > 20 µM
C=CC(=O)N1CCC[C@@H](n2nc(-c3ccc(Oc4ccccc4)cc3)c3c(N)ncnc32)C1 — IC50 (TMD8; CCK-8; 72 h): 0.01 µM
Cc1[nH]c(C)c(-c2ccc(-c3cc(C(F)(F)F)cc(C(F)(F)F)c3)nc2)c(=O)c1Br — IC50 (HEK293): > 10 µM
CCC(=O)Nc1cc(Nc2nc(Nc3cnn(C)c3)c3sccc3n2)c(OC)cc1N(C)CCN(C)C — IC50 (NCI-H1975; MTT): > 50 µM
Cc1[nH]c(C)c(-c2ccc(CCc3ccc(F)cc3F)cc2)c(=O)c1Br — IC50 (HEK293): > 10 µM
COc1cc2c(Nc3ccc(Cl)c(Cl)c3F)ncnc2cc1OC[C@@H]1C[C@@H]2CN(C)C[C@@H]2C1 — IC50 (GBM6; ATP luminescence; 18 days, 3D culture): 0.102 µM
O=C1NCCc2[nH]c(-c3ccncc3)cc21 — IC50 (SK-MEL-28): 9.6 µM
Cc1c(NC(=O)c2ccc(C(C)(C)C)cc2)cccc1-c1cn(C)c(=O)c(Nc2ccc(C(=O)N3CCOCC3)cc2)n1 — IC50 (CNE2Z): > 10 µM
COc1cc(N(C)CCN(C)C)c(NC(=O)/C=C/C(C)C)cc1Nc1nc(Nc2cnn(C)c2)c2sccc2n1 — IC50 (NCI-H1975; MTT): 0.297 µM
COc1ccc2oc(=O)cc(CSC(C)=O)c2c1 — IC50 (HEK293; MTT; 36 h): > 20 µM
C=CC(=O)Nc1cc(Nc2nc(N3CCOCC3)c3sccc3n2)c(OC)cc1N(C)CCN(C)C — IC50 (NCI-H1975; MTT): 37.5 µM
Cc1[nH]cc(Br)c(=O)c1-c1ccc(Oc2ccc(OC(F)(F)F)cc2)cc1 — IC50 (HEK293): > 10 µM
CC[C@@H](C)[C@H](N)C(=O)N1Cc2ccccc2C1 — IC50 (SET-2; ATP luminescence): 0.09 µM
CCCCN(CCCC)C(=O)c1ncn2c(=O)n(C)nnc12 — IC50 (T98G; resazurin; 7 days): 140 µM
CCCCCCCc1[nH]c2ccccc2c(=O)c1C — IC50 (HEK293): > 10 µM
COc1cc(Nc2nccc(-c3cnn4nc(OC)ccc34)n2)cc(C(F)(F)F)c1 — IC50 (MKN-1; ATP luminescence): 0.58 µM
C=CC(=O)Nc1cccc(Nc2nc(Nc3ccc(OCCOC)cc3)ncc2F)c1 — IC50 (CNE2Z): 6.33 µM
CNC(=O)c1ncn2c(NCc3c(F)ccc4c3CCO4)ncc(-c3ccccc3)c12 — IC50 (KARPAS-422; 7 days): 0.052 µM
CC#CC(=O)N1CCC[C@H]1c1nc(-c2ccc(C(=O)Nc3ccccn3)cc2)c2c(N)nccn12 — IC50 (TMD8; CCK-8; 72 h): 0.014 µM
C=CC(=O)Nc1cc(Nc2nc(N3CCc4sccc4C3)c3cccnc3n2)c(OC)cc1N(C)C — IC50 (NCI-H1975; MTT): > 50 µM
Cc1[nH]c(C)c(-c2ccc(OCc3cc(C(F)(F)F)cc(C(F)(F)F)c3)nc2)c(=O)c1Br — IC50 (HEK293): > 10 µM
COc1ccc(F)cc1C(=O)NCc1ccc(-c2nn([C@@H](C)C(F)(F)F)c(N)c2C(N)=O)cc1 — IC50 (Rec1; ATP luminescence; 72 h): 0.0031 µM
CCC(=O)Nc1cc(Nc2nc(N3CCc4sccc4C3)c3cccnc3n2)c(OC)cc1N1CCC(N(C)C)CC1 — IC50 (NCI-H1975; MTT): 0.81 µM
c1cc(CN2CCN(c3ccncc3)CC2)cc(-c2ccc(-c3nc4ccccc4[nH]3)cc2)c1 — IC50 (HEK293): > 10 µM
C=CC(=O)Nc1cc(Nc2nc(N3CCc4sccc4C3)c3cccnc3n2)c(OC)cc1N1CCN(C(C)=O)CC1 — IC50 (NCI-H1975; MTT): 0.694 µM
CC(=O)Oc1ccc2c(CSC(C)=O)cc(=O)oc2c1 — IC50 (HEK293; MTT; 36 h): > 20 µM
COc1c(C)[nH]c(C)c(-c2ccc(Oc3cccc(C(F)(F)F)c3)cc2)c1=O — IC50 (HEK293): > 10 µM
C=CC(=O)Nc1cc(Nc2nc(N3CCc4sccc4C3)c3cccnc3n2)c(OC)cc1N1CCC(N(C)C)CC1 — IC50 (NCI-H1975; MTT): 0.15 µM
C[C@H](O)C(=O)CCCCCCC(=O)Nc1cccc(-c2cn(-c3ccccc3)nn2)c1 — IC50 (HEK293; XTT): 15.9 µM
COc1ccc2oc(=O)cc(CCl)c2c1 — IC50 (HEK293; MTT; 36 h): > 20 µM
C=C(Cl)C(=O)Nc1cc(Nc2nc(Nc3cnn(C)c3)c3sccc3n2)c(OC)cc1N(C)CCN(C)C — IC50 (NCI-H1975; MTT): 0.023 µM
Cn1nnc2c(C(N)=O)ncn2c1=O — IC50 (T98G; resazurin; 7 days): 660 µM
O=c1ccc2ccc(O)c(CO)c2o1 — IC50 (HEK293; MTT; 36 h): > 20 µM
Cc1ncn2c(=O)n(C)nnc12 — IC50 (T98G; resazurin; 7 days): 6 µM
N[C@@H](CC(=O)N1CCN(C(c2ccc(F)cc2)c2ccc(F)cc2)CC1)C(=O)N1Cc2ccccc2C1 — IC50 (SET-2; ATP luminescence; 48 h): 0.368 µM
CCOC(=O)c1c(-c2ccccc2)nc2c(sc3ccccc32)c1O — IC50 (HEK293): > 10 µM
Cn1nnc2c(Cl)ncn2c1=O — IC50 (T98G; resazurin; 7 days): 60 µM
